# Only some compounds are listed: those with a hit (about 2.3% of all), similar ones and a draw of the others.
# OXTR ag: agonists of human oxytocin receptor; CHO-OTR cells, Fluo-8 calcium fluorescence; normalized: DMSO 0%, oxytocin 100%; 320,000 compounds, 0.32% hits; activation, % at 3 µM;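 active means activation above the mean of all tested compounds plus 3 SD, cutoff set per screening run, cut at about 20% in these data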;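 further: peak over basal fluorescence ratio from a 100 s FLIPR kinetic read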
# TAAR1 antagonist: antagonists of human TAAR1; AID 624466; inhibition, % at 3 µM; 360,000 compounds, 1.5% hits; CHO RD-HGA16 TAAR1, Fluo-8 calcium fluorescence, antagonist; Q96RJ0;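 active means inhibition above a per-plate cutoff, the mean inhibition of test compounds on that plate plus 3 SD, cut at about 49% in these data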
#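 test system = CHO RD-HGA16 cells bearing hTAAR1 | replication = singlicate | controls = DMSO-only wells and EC80 β-PEA-stimulated wells | reagent = EC80 β-phenethylamine stimulus | read-out basis = percent inhibition of PEA-evoked calcium signal, max/basal emission ratio | schedule = seeding 17-24 h prior, 75-min 37 °C, 30-min RT dye loading | signal = kinetic Fluo-8 calcium fluorescence measurement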
# V1aR counter: V1a receptor agonism, counter-screen for OXTR agonists. 320,000 compounds, 0.25% hits. activation, % at 3 µM. CHO-V1R cells, Fluo-8 calcium fluorescence, agonist mode; 0% DMSO, 100% 3 nM vasopressin;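 active means activation above the mean activation of all tested compounds plus 3 SD, per screening run, cut at about 20% in these data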;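 further: signal is peak over basal fluorescence ratio across a 100 second FLIPR read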
# Target sequence (P37288 whole entry, looked up): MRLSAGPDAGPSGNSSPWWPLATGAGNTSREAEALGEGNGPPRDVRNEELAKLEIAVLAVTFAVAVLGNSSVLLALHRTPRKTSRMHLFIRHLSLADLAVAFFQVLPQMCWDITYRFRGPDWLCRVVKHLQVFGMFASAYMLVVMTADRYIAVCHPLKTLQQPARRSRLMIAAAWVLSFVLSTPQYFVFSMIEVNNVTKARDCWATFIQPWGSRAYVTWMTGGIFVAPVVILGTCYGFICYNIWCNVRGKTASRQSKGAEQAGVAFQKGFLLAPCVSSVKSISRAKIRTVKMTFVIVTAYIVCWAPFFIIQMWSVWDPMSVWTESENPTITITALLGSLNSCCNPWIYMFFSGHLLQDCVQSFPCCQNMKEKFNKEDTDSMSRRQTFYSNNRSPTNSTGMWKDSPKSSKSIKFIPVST
# OXTR potentiator: potentiators of human oxytocin receptor | activation, % at 3 µM | CHO-OTR cells, Fluo-8 calcium fluorescence, potentiator mode; 0% = oxytocin EC15, 100% = EC100 | P30559 | 320,000 compounds, 0.061% hits;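 active means activation above that plate's cutoff, the mean activation of tested compounds plus 3 SD, cut at about 6.6% in these data, passing the limit was not always enough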
#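 Replication – single well per compound, singlicate · Assay system – CHO cell line stably expressing human OTR · Timing – 6 min pre-incubation, 100 s read · Measure – normalized max/min fluorescence ratio, % activation · Doses – 3.0 µM, one dose · Detection – Fluo-8 calcium dye fluorescence · Probe or stimulus – oxytocin near EC15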
# TAAR1 agonist: agonists of human TAAR1; Q96RJ0; activation, % at 3 µM; 360,000 compounds, 0.99% hits; CHO RD-HGA16 TAAR1, Fluo-8 calcium fluorescence; vehicle wells 0%, saturating PEA agonist 100%;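 active means activation above the mean activation of all test compounds in the run plus 3 SD, cut at about 38% in these data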
#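 Signal – calcium-sensitive Fluo-8 signal, excitation 470-495, emission 515-575 nm · System – RD-HGA16 (CHO) cells co-expressing Gα16 and hTAAR1 · Incubation – 17-24 h seeding, 75 min 37 °C dye, 30 min RT · Compound dosing – 3 µM single concentration · Repeats – no replicates (n 1)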
# TAAR1 nonsel count: nonselective antagonism, TAAR1 counter-screen. shares compounds with TAAR1 antagonist. counterscreen cell line, calcium fluorescence, antagonist mode. inhibition, % at 3 µM. 2,400 compounds, 77% hits; in the data active means inhibition above about 22%;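 further: CHO-Ga16 host cells stimulated with ATP at an EC80 level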
# TAAR1 ant conf: human TAAR1 antagonism, confirmed | shares compounds with TAAR1 antagonist | inhibition, % at 3 µM | TAAR1-expressing cells, fluorescence antagonist read-out | 2,400 compounds, 40% hits; in the data active means inhibition above about 49%;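 further: CHO-Ga16 host cells challenged with agonist PEA near its EC80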
# Ga16 ag counter: counter-screen for TAAR1 antagonists: nonselective Ga16 agonists. shares compounds with TAAR1 antagonist. Ga16-expressing cells, calcium fluorescence, agonist counterscreen. activation, % at 3 µM. 2,400 compounds, 18% hits. AID 651953; in the data active means activation above about 12%
# TAAR1 ag count: activates human TAAR1 in antagonist counter-screen; activation, % at 3 µM; AID 651955; hTAAR1 cell line, fluorescence activation, agonist mode; shares compounds with TAAR1 antagonist; 2,400 compounds, 2% hits; in the data active means activation above about 37%;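 further: CHO cells stably expressing TAAR1 with calcium dye readout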
# A number is an active result; n = inactive; x = no result given.
SMILES,OXTR ag,TAAR1 antagonist,V1aR counter,OXTR potentiator,TAAR1 agonist,TAAR1 nonsel count,TAAR1 ant conf,Ga16 ag counter,TAAR1 ag count
COc1ccc(CNn2c(-c3cccc(C)c3)nc3ccccc3c2=O)cc1OC,n,59,n,n,n,24,n,n,n
CCOC(=O)C1=C(C(=O)OCC)C2N(Cc3ccc(C#N)cc3)c3ccccc3[C@@]23C[C@@H](C(=O)OC)N(S(=O)(=O)c2ccc(C)cc2)C3=N1 (some centres undefined),x,n,x,x,n,x,x,x,x
O=C(N/N=C/c1coc2ccccc2c1=O)c1ccc(Cl)cc1,n,n,n,n,n,x,x,x,x
O=C1c2ccccc2C(Nc2ccc3c(c2)OCCO3)N1c1ccc(Cl)cn1 (centres undefined),n,50,n,n,n,23,n,n,n
Cc1ccccc1OCC(=O)N=Nc1c(O)n(C)c2ccccc12,n,53.7,n,n,n,27.3,n,n,n
Cc1ccc(C(=O)OCC(=O)N2CCCC2)cc1,n,n,n,n,n,x,x,x,x
COc1ccc2cc(-c3[nH]ncc3CN3CCCN(c4ccccc4)CC3)ccc2c1,n,106,n,n,n,n,n,22,56
NC(COCc1ccccc1)c1csc(Nc2nccc(C(F)(F)F)n2)n1 (centres undefined),x,n,x,x,n,x,x,x,x
CCOc1ccc(C(=O)NCC(=O)OCCN2C(=O)c3ccccc3C2=O)cc1OCC,n,n,n,n,n,x,x,x,x
CCCn1c(SCC(=O)NCCCN2CCCC2=O)nc2ccccc2c1=O,n,n,n,n,n,x,x,x,x
COc1ccc(C(=O)C2CCCN(C(=O)c3ccc4nccnc4c3)C2)c(C)c1 (centres undefined),n,n,n,n,n,x,x,x,x
CCC1Oc2ccc(C)cc2N(CC(=O)NCC2COc3ccccc3O2)C1=O (centres undefined),n,67,n,n,n,24,49,n,n
CC(NC(=O)CN1CCCC1)c1ccccc1 (centres undefined),n,n,n,n,n,x,x,x,x
OC(c1ccccc1)(c1ccccc1)C1CCN(CCCOc2ccc(-c3ccc(F)cc3F)cc2)CC1,x,52,x,x,n,42,n,18,n
CCOC(=O)Cc1csc(NC(=O)c2ccc(N3CCOCC3)cc2[N+](=O)[O-])n1,n,54.9,n,n,n,37.6,52.9,n,n
CC(C)(C)OC(=O)NCCCCCNC(=O)c1[nH]cnc1C(=O)N[C@@H](CCCCNC(=O)OC(C)(C)C)C(=O)OC(C)(C)C,n,x,n,n,x,x,x,x,x
O=C(CSc1ncnc2c1nnn2-c1ccc(F)cc1)NCc1ccco1,n,63.7,n,n,n,n,n,n,n
CCN(CC)Cc1cc(NC2=NS(=O)(=O)c3ccccc32)ccc1OC(=O)c1ccccc1,n,n,n,n,n,x,x,x,x
CC1CC1c1ccc(/C=C(\C#N)C(=O)Nc2ccc(Cl)cc2)o1 (centres undefined),n,52.3,n,n,n,n,n,n,n
Cc1ccc(CCNC(=O)C2CCCN(c3nc4ccccc4o3)C2)cc1 (centres undefined),n,50,n,n,n,23,n,n,n
O=C(CSc1n[nH]c(-c2ccccc2)n1)NC1CCCCC1,n,n,n,n,n,x,x,x,x
CCC(NS(=O)(=O)c1c(C)[nH]c(=O)[nH]c1=O)C12CC3CC(CC(C3)C1)C2 (centres undefined),n,n,n,n,n,x,x,x,x
CCc1cccc(NC(=O)CSCc2cc(=O)[nH][nH]2)c1,n,105,n,n,n,n,n,n,n
CC1(C)C(=O)N(CCN2CCC(C(=O)c3ccc(F)cc3)CC2)c2ccccc21,n,87,n,n,n,37,56,12,n
CCOC(=O)c1cc(-c2ccccc2)nn1CC1CC(c2ccc(Cl)cc2)=NO1 (centres undefined),n,80,n,n,n,24,n,n,n
SMILES,OXTR ag,TAAR1 antagonist,V1aR counter,OXTR potentiator,TAAR1 agonist,TAAR1 nonsel count,TAAR1 ant conf,Ga16 ag counter,TAAR1 ag count
O=C(Nc1ccc(COc2ccccc2)cc1)c1cccc([N+](=O)[O-])c1,n,60,n,n,n,28,68,n,n
Cc1ccc(Nc2ncccc2C(=O)NCc2cccs2)c(C)c1,n,n,n,n,n,x,x,x,x
COc1ccc(CCNC(=O)C(=O)NCC2OCCN2C(=O)c2ccc(Cl)cc2)cc1 (centres undefined),n,59.5,n,n,n,22.5,n,n,n
CN(C)CC1CCCCC1C1(O)c2ccccc2CSc2sccc21 (centres undefined),n,n,n,n,n,x,x,x,x
O=C(Nc1ccccc1)/C(=C/c1ccc([N+](=O)[O-])cc1)NC(=O)c1ccco1,n,n,n,n,n,x,x,x,x
O=C(Nc1ccc2c(c1)CCCN2C(=O)c1cccs1)c1c(F)cccc1Cl,n,59,n,n,n,22,n,n,n
CCCCC[C@@H](C)N1C[C@H](COCc2ccccc2)Oc2cc(N3CC[C@H](O)C3)ccc2S1(=O)=O,x,n,x,x,n,x,x,x,x
O=C(Nc1cccc(NC(=O)c2ccc(-c3ccc(Br)cc3)o2)c1)c1ccco1,n,69,n,n,n,33,50,n,n
N=C1/C(=C\c2ccc(-c3ccc(C(=O)O)cc3)o2)C(=O)N=C2SC=C(c3ccccc3)N12,x,53.7,x,x,n,45.0,62.5,16.0,n
COC(=O)C1=C(C)N(Cc2ccc(F)cc2)C(=S)NC1c1cccc(Br)c1 (centres undefined),x,54.2,x,x,n,n,n,n,n
CCCCN(CCCC)CCCNC(=O)Cn1cc(C)c(=O)[nH]c1=O,x,n,x,x,n,x,x,x,x
O=C(O)c1ccc(CNCc2ccccc2F)cc1,n,n,n,n,n,x,x,x,x
COC(=O)[C@]12CCCCC=C1N(Cc1cccc3ccccc13)C(=O)[C@H](CC(=O)N1CCCCC1)C2,x,62,x,x,n,22,n,n,n
C[C@H](NC(=O)c1nc[nH]c1C(=O)NCCCCCNC(=O)OC(C)(C)C)C(=O)OC(C)(C)C,n,61,n,n,n,31,n,n,n
Cc1ccccc1OCCn1c(=O)oc2ccccc21,n,n,n,n,n,x,x,x,x
